Data reported in PubChem BioAssay.
The source made the active and inactive calls.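 How the source made its calls: active means mean duplicate activation above the buffer control mean plus 5 SD of those controls; inactive means the rest.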

The compounds below were run against Potassium voltage-gated channel subfamily E member 1 (Homo sapiens) + Potassium voltage-gated channel subfamily KQT member 1 (Homo sapiens) (UniProt P15382+P51787) (assay: KCNQ1-E1 channel activation – thallium flux, CHO-K1 KCNQ1/E1 cells, selectivity assay for KCNQ1 potentiator project, confirmation (AID 493186;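 on activation: 0% = assay buffer control and 100% = R-L3 activator control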)). Conditions: FluxOR thallium flux, at 10 µM; stronger effect = higher value.
Sequence of Potassium voltage-gated channel subfamily E member 1 (Homo sapiens) + Potassium voltage-gated channel subfamily KQT member 1 (Homo sapiens) (P51787 whole entry, looked up): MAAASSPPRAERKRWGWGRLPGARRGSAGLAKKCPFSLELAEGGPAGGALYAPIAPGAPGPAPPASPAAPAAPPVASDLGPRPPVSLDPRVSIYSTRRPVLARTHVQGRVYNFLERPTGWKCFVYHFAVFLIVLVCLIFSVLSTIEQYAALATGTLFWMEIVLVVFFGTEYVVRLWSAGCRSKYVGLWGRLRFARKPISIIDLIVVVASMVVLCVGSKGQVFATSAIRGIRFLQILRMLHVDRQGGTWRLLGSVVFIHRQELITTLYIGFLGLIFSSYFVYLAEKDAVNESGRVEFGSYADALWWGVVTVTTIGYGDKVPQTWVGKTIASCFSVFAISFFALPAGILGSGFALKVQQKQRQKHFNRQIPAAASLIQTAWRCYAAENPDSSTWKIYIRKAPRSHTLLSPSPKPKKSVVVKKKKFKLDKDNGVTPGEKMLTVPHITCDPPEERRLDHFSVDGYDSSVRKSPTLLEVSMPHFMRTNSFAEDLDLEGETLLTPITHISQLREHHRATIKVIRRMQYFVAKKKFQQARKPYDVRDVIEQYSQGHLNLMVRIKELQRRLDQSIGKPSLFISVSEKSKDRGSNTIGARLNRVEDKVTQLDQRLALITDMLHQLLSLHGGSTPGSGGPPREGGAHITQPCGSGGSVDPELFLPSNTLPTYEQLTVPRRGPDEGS
Outline: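 Material: CHO-K1 cells with KCNQ1/E1 / Timing: dye 90 min, compound 20 min, room temperature / Technique: kinetic thallium-sensitive FluxOR dye fluorescence / Read-out: percent activation scaled between buffer and R-L3 ratio signals / Replicates: tested in duplicate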

outcome, inactive:
CCn1c2ccccc2c2cc(CC(N)=O)ccc21
CC(NC(=O)c1ccco1)C(=O)N(C)Cc1ccc(C(F)(F)F)cc1 (centres undefined)
C/C(=N\Nc1nc(C)c(C)s1)c1ccc([N+](=O)[O-])cc1
COc1cccc(-c2nc(=S)c3c(o2)CCCC3)c1
O=C(NC(=S)Nc1ccccc1)c1cncc(C#Cc2ccccc2)c1
CN(C)CCCN(C(=O)CCOc1ccccc1)c1nc2c(F)cccc2s1
Cc1cccc(OCc2n[nH]c(=S)n2C2CCCCC2)c1
COc1cc(OC)cc(-c2nnc(Nc3nc4c(F)cccc4s3)o2)c1
O=C(NC1(O)C(=O)c2ccccc2C1=O)c1ccc(C(F)(F)F)cc1
Cn1c(O)c(N=NC(=S)Nc2ccccc2F)c2cc(S(=O)(=O)N3CCOCC3)ccc21
O=C(O)CCn1c(-c2ccccc2)cc2ccccc21
S=c1[nH]nc(-c2ccco2)n1/N=C/C(Cl)=C/c1ccccc1
N#CC(c1ccccc1)c1ccc2c(C(F)(F)F)cc(C(F)(F)F)nc2n1 (centres undefined)
NNc1nc2c(F)cc(F)cc2s1
CCCCn1c(=O)[nH]c(=O)c2c1nc(Cn1ncc(Cl)c(Cl)c1=O)n2CCC
O=C(N/C(=C\c1ccc([N+](=O)[O-])cc1)C(=O)N1CCCCC1)c1ccco1
O=C(CNC(=S)NC(=O)c1ccc(Br)o1)c1ccccc1
Cc1ccc(Nc2ccc([N+](=O)[O-])cn2)cc1Cl

activation, active:
CCOC(=O)SC1=N/C(=C\c2ccc(N(C)C)cc2)C(=O)S1 15.3%
